Results: ChEMBL document CHEMBL1127375, “Nucleic acid related compounds. 84. Synthesis of 6'-(E and Z)-halohomovinyl derivatives of adenosine, inactivation of S-adenosyl-L-homocysteine hydrolase, and correlation of anticancer and antiviral potencies with enzyme inhibition” (J Med Chem, 1994)
≈ marks a conversion by molar mass, not a printed value.

What was measured:
[1] = Tested ratio of kinact to that of Ki
Method in brief: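 Purified recombinant human placental AdoHcy hydrolase (10 nM) preincubated with various inhibitor concentrations for various times at 37 °C, pH 7.2, in 50 mM potassium phosphate with 1 mM EDTA. Residual activity was measured in the synthetic direction by adding Ado and homocysteine for 5 min. The reaction was stopped with perchloric acid and AdoHcy quantified by C-18 HPLC at 258 nm. Ki and kinact were derived from 1/Kapp = 1/kinact + Ki/kinact[I].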

E6SM [2] = assay: Tested for the minimum cytotoxic concentration against E6SM cells; format: functional; conditions: Homo sapiens
Method in brief: (§1)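 Uninfected E6SM, HeLa or Vero cultures were incubated with serial compound concentrations (400, 200, 100 … μg/mL). Cytotoxicity was judged as microscopically detectable alteration of normal cell morphology. The value is the minimum concentration causing this alteration.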

E6SM [3] = assay: Tested for the antiviral activity against HSV-1 (KOS) in human E6SM cells; format: functional
Method in brief: (§2)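 Confluent E6SM, HeLa or Vero cultures were inoculated with 100 CCID50 of virus and allowed 1 h adsorption. Residual virus was removed, then cells were incubated with compound at 400, 200, 100 … μg/mL. Virus-induced cytopathicity was scored once complete in untreated infected controls. MIC is the minimum inhibitory concentration.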

HeLa [4] = assay: Tested for the antiviral activity against Vesicular stomatitis virus in human HeLa cells; format: functional; method in brief: as §2
Adenosylhomocysteinase [5] = target: T1, Adenosylhomocysteinase (Homo sapiens, UniProt P23526); assay: Tested for kinetic constant for the inhibition of recombinant human placental S-Adenosyl-L-homocysteine Hydrolase
Target sequence in this assay (P23526 whole entry): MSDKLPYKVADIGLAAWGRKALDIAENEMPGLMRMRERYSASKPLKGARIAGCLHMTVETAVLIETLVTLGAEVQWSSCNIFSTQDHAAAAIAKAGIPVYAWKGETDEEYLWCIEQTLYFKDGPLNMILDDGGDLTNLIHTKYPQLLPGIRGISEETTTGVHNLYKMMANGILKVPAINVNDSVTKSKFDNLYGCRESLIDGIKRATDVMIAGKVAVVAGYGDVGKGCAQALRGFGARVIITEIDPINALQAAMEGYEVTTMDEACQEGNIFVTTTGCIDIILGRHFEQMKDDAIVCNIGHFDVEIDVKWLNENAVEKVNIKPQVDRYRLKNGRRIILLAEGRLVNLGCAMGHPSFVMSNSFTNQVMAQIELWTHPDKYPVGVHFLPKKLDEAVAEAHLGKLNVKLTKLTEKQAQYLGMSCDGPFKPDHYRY

Vero [6] = assay: Tested for the antiviral activity against Sindbis virus in simian Vero cells; format: functional; conditions: Chlorocebus sabaeus; method in brief: as §2
HeLa [7] = assay: Tested for the antiviral activity against Coxsackie B4 virus in human HeLa cells; format: functional; method in brief: as §2
Adenosylhomocysteinase [8] = target: T1, Adenosylhomocysteinase
Target sequence in this assay (P23526 2-432 limits assumed): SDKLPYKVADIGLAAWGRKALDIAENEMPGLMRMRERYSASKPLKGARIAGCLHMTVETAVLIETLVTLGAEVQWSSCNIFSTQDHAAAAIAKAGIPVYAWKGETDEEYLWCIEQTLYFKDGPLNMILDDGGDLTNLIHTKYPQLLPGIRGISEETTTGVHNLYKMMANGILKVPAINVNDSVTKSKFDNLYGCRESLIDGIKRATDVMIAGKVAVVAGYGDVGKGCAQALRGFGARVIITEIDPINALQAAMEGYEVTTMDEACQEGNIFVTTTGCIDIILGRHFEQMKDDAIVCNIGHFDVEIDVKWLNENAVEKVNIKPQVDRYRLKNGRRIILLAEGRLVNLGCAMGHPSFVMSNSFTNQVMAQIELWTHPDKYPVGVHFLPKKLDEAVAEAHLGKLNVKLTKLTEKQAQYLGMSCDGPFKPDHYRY

E6SM [9] = assay: Tested for the antiviral activity against Vesicular stomatitis virus in human E6SM cells; format: functional; method in brief: as §2
Vero [10] = assay: Tested for the antiviral activity against reovirus-1 in simian Vero cells; format: functional; conditions: Chlorocebus sabaeus; method in brief: as §2
MOLT-4 [11] = assay: Tested for in vitro cytostatic activity against human lymphoblast Molt-4 (Clone8); format: functional, cell-based
Method in brief: (§3)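 Cells seeded at 5 × 10^5/mL (murine L1210 leukemia, FM3A mammary carcinoma) or 7.5 × 10^5/mL (human Molt-4 clone 8, CEM) and exposed to varying compound concentrations. Incubation at 37 °C in humidified CO2 was 2 days for L1210/FM3A and 3 days for Molt-4/CEM. Viable cells were Coulter-counted; IC50 is the concentration reducing viable cell number by 50%. Means of at least two to three determinations.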

HeLa [12] = assay: Tested for the antiviral activity against polio-1 virus in human HeLa cells; format: functional; method in brief: as §2
FM3A = assay: Tested for in vitro cytostatic activity against murine mammary carcinoma (FM3A); format: functional, cell-based; conditions: Mus musculus; method in brief: as §3
E6SM [13] = assay: Tested for the antiviral activity against Vaccinia virus in human E6SM cells; format: functional; method in brief: as §2
HeLa [14] = assay: Tested for the minimum cytotoxic concentration against HeLa cells; format: functional; conditions: Homo sapiens; method in brief: as §1
Vero [15] = assay: Tested for the minimum cytotoxic concentration against Vero cells; format: functional; conditions: Chlorocebus sabaeus; method in brief: as §1
Vero [16] = assay: Tested for the antiviral activity against Parainfluenza-3 virus in simian Vero cells; format: functional; conditions: Chlorocebus sabaeus; method in brief: as §2
CCRF-CEM = assay: Tested for in vitro cytostatic activity against CEM cells; format: functional, cell-based; conditions: Homo sapiens; method in brief: as §3
E6SM [17] = assay: Tested for the antiviral activity against HSV-2 in human E6SM cells; format: functional; method in brief: as §2
L1210 = assay: Tested for in vitro cytostatic activity against murine leukemia L1210; format: functional, cell-based; conditions: Mus musculus; method in brief: as §3
Vero [18] = assay: Tested for the antiviral activity against forest virus in simian Vero cells; format: functional; conditions: Chlorocebus sabaeus; method in brief: as §2
Vero [19] = assay: Tested for the antiviral activity against Parainfluenza-3 virus in Simian Vero cells; format: functional; conditions: Chlorocebus sabaeus; method in brief: as §2
HeLa [20] = assay: Tested for the minimum cytotoxic concentration on HeLa cells; format: functional; conditions: Homo sapiens; method in brief: as §1
E6SM [21] = assay: Tested for the minimum cytotoxic concentration on E6SM cells; format: functional; conditions: Homo sapiens; method in brief: as §1
Vero [22] = assay: Tested for the minimum cytotoxic concentration on Vero cells; format: functional; conditions: Chlorocebus sabaeus; method in brief: as §1
E6SM [23] = assay: Tested for the antiviral activity against HSV-2 in Human E6SM cells; format: functional; method in brief: as §2
MOLT-4 [24] = assay: Tested for in vitro cytostatic activity against Human lymphoblast Molt-4 (Clone8); format: functional, cell-based; method in brief: as §3
HeLa [25] = assay: Tested for the antiviral activity against Coxsackie B4 virus in Human HeLa cells; format: functional; method in brief: as §2

Row | Structure (SMILES) | Ratio [1] | MCC (E6SM [2]) | MIC (E6SM [3]) | MIC (HeLa [4]) | Ki (Adenosylhomocysteinase [5]) | MIC (Vero [6]) | MIC (HeLa [7]) | K inact (Adenosylhomocysteinase [8]) | MIC (E6SM [9]) | MIC (Vero [10]) | IC50 (MOLT-4 [11]) | IC50 (FM3A) | MIC (E6SM [13]) | MCC (HeLa [14]) | MCC (Vero [15]) | MIC (Vero [16]) | IC50 (CCRF-CEM) | MIC (E6SM [17]) | IC50 (L1210) | MIC (Vero [18]) | also measured
1 | Nc1ncnc2c1ncn2[C@@H]1O[C@H](/C=C/Cl)[C@@H](O)[C@H]1O | 0.13 | 400 µg/mL | > 200 µg/mL | > 200 µg/mL | 0.11 µM | > 100 µg/mL | > 200 µg/mL | 0.014 min⁻¹ | 70 µg/mL (≈ 235 µM) | > 100 µg/mL | 80 µM | 160 µM | 70 µg/mL (≈ 235 µM) | ≥ 200 µg/mL | ≥ 200 µg/mL | > 200 µg/mL | 99 µM | > 200 µg/mL | 139 µM | > 100 µg/mL | MIC (HeLa [12]): > 200 µg/mL
2 | Nc1ncnc2c1ncn2[C@@H]1O[C@H](/C=C\Cl)[C@@H](O)[C@H]1O |  | ≥ 200 µg/mL | 70 µg/mL (≈ 235 µM) | 70 µg/mL (≈ 235 µM) |  | 20 µg/mL (≈ 67.2 µM) | > 100 µg/mL |  | 20 µg/mL (≈ 67.2 µM) | 70 µg/mL (≈ 235 µM) | 117 µM | 164 µM | 20 µg/mL (≈ 67.2 µM) | ≥ 200 µg/mL | ≥ 100 µg/mL | > 100 µg/mL | 86 µM | > 100 µg/mL | 143 µM | 70 µg/mL (≈ 235 µM) | 
3 | Cc1ccc(S(=O)(=O)/C=C/[C@H]2OC(n3cnc4c(N)ncnc43)[C@H](O)[C@@H]2O)cc1 (some centres undefined) |  |  | 20 µg/mL (≈ 47.9 µM) | > 400 µg/mL |  | > 400 µg/mL | > 400 µg/mL |  | > 100 µg/mL | > 400 µg/mL | 32 µM | 208 µM | 20 µg/mL (≈ 47.9 µM) |  |  |  | 20 µM |  | 54 µM | > 400 µg/mL | MIC (Vero [19]): > 400 µg/mL; MCC (HeLa [20]): > 400 µg/mL; MIC (HeLa [12]): > 400 µg/mL; MCC (E6SM [21]): 200 µg/mL; MCC (Vero [22]): > 400 µg/mL; MIC (E6SM [23]): 20 µg/mL (≈ 47.9 µM)
4 | Nc1ncnc2c1ncn2[C@@H]1O[C@H](/C=C/Br)[C@@H](O)[C@H]1O | 0.21 | ≥ 200 µg/mL | 150 µg/mL (≈ 438 µM) | 7 µg/mL (≈ 20.5 µM) | 0.134 µM | > 100 µg/mL | > 100 µg/mL | 0.028 min⁻¹ | 7 µg/mL (≈ 20.5 µM) | > 100 µg/mL |  | 60 µM | 20 µg/mL (≈ 58.5 µM) | ≥ 200 µg/mL | ≥ 200 µg/mL | > 200 µg/mL | 56 µM |  | 42 µM | > 100 µg/mL | IC50 (MOLT-4 [24]): 56 µM; MIC (E6SM [23]): > 100 µg/mL
5 | Nc1ncnc2c1ncn2C1O[C@H](/C=C/I)[C@@H](O)[C@H]1O (some centres undefined) | 0.6 | ≥ 200 µg/mL | > 100 µg/mL | 7 µg/mL (≈ 18 µM) | 0.096 µM | > 200 µg/mL | > 100 µg/mL | 0.058 min⁻¹ | 2 µg/mL (≈ 5.14 µM) | > 200 µg/mL | 18 µM | 15 µM | 7 µg/mL (≈ 18 µM) | 200 µg/mL | ≥ 200 µg/mL | > 200 µg/mL | 26 µM | > 100 µg/mL | 15 µM | > 200 µg/mL | 
6 | Nc1ncnc2c1ncn2C1O[C@H](/C=C/F)[C@@H](O)[C@H]1O (some centres undefined) | 0.008 | > 200 µg/mL | > 200 µg/mL | > 100 µg/mL | 1.3 µM | 200 µg/mL (≈ 711 µM) |  | 0.01 min⁻¹ | 100 µg/mL (≈ 356 µM) | 70 µg/mL (≈ 249 µM) | 266 µM | 287 µM | 70 µg/mL (≈ 249 µM) | > 200 µg/mL | > 200 µg/mL | 150 µg/mL (≈ 533 µM) | 147 µM | 150 µg/mL (≈ 533 µM) | 301 µM |  | MIC (HeLa [25]): > 100 µg/mL; MIC (HeLa [12]): 150 µg/mL (≈ 533 µM)
7 | Nc1ncnc2c1ncn2[C@@H]1O[C@H](/C=C\Br)[C@@H](O)[C@H]1O |  | > 200 µg/mL | 70 µg/mL (≈ 205 µM) | 150 µg/mL (≈ 438 µM) |  | 20 µg/mL (≈ 58.5 µM) | > 200 µg/mL |  | 150 µg/mL (≈ 438 µM) | > 100 µg/mL | 93 µM | 134 µM | 150 µg/mL (≈ 438 µM) | > 200 µg/mL | ≥ 200 µg/mL | 150 µg/mL (≈ 438 µM) | 65 µM | > 200 µg/mL | 104 µM | 150 µg/mL (≈ 438 µM) | MIC (HeLa [12]): > 200 µg/mL
8 | C=C(Br)[C@H]1OC(n2cnc3c(N)ncnc32)[C@H](O)[C@@H]1O (some centres undefined) |  |  |  |  |  |  |  |  |  |  |  | 47 µM |  |  |  |  | 13 µM |  | 25 µM |  | 
9 | Nc1ncnc2c1ncn2[C@@H]1O[C@H](/C=C\I)[C@@H](O)[C@H]1O |  | > 200 µg/mL | > 200 µg/mL | 7 µg/mL (≈ 18 µM) |  | > 200 µg/mL | > 200 µg/mL |  | 7 µg/mL (≈ 18 µM) | 100 µg/mL (≈ 257 µM) | 21 µM | 43 µM | 20 µg/mL (≈ 51.4 µM) | > 200 µg/mL | > 200 µg/mL | > 200 µg/mL | 32 µM | > 200 µg/mL | 43 µM | > 200 µg/mL | 
